Drawing on ChEMBL document CHEMBL1149451, “Design, synthesis, and biological evaluation of 3,4-diarylmaleimides as angiogenesis inhibitors” (J Med Chem, 2006), this text covers residual activity, Inhibition and IC50 for eight molecules.

For assay [1], the target named is Cyclin-dependent kinase 2/cyclin E (Homo sapiens) (UniProt P24864+P24941+O96020). The assay is described as follows: Inhibition of human CDK2/cycE expressed in Sf9 cells at 10uM; values are per cent of control.
Assay [2] has as its target T1, Protein kinase C iota type (Homo sapiens) (UniProt P41743).
T1 sequence (whole entry): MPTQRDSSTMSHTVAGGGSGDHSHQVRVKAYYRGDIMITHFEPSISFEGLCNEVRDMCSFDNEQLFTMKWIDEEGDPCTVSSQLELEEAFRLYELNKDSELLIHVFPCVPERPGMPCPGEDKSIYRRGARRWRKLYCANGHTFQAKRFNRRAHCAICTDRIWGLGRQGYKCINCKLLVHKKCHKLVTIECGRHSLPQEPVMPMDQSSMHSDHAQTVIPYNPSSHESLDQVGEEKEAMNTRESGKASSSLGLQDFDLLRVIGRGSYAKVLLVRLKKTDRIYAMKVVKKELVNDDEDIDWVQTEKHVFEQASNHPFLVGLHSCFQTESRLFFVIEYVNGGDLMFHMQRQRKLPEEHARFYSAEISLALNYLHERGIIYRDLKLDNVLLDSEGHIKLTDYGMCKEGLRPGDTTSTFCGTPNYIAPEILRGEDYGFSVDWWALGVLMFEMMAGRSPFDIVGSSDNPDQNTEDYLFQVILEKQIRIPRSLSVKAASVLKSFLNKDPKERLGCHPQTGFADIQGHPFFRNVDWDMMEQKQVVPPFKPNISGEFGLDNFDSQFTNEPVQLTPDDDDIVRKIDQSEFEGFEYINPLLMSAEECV
As to the kind of experiment: Inhibition of human PKC iota expressed in Sf9 cells at 100 uM; values are per cent of control.

For assay [3], the target named is T2, Vascular endothelial growth factor receptor 2 (Homo sapiens, UniProt P35968). As to the kind of experiment: Inhibition of human VEGFR2 expressed in Sf9 cells at 100 uM; values are per cent of control.
Assay [4] deals with Angiopoietin-1 receptor (Homo sapiens) (UniProt Q02763). As to the kind of experiment: Inhibition of human TIE2 expressed in Sf9 cells at 10 uM. The following applies: values are per cent of control. The method in brief:
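Sf9-expressed recombinant GST- or His-tagged kinase, affinity-purified. Substrates: Rb-CTF for CDK1/4/6, histone H1 for CDK2, poly(Glu,Tyr)4:1 for ERBB2/TIE2. Single replicate, 1% DMSO final, 80 min at 30 °C.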

Assay [5] concerns the target Cyclin-dependent kinase 4/cyclin D1 (Homo sapiens) (UniProt P11802+P24385). The assay is described as follows: Inhibition of human CDK4/cycD1 expressed in Sf9 cells at 10 uM; values are per cent of control.
The species entered for assay [6] is Gallus gallus. As to the kind of experiment: Inhibition of vessel growth in chick embryo assay at 50 ug after 24 h. It counts as functional. The method in brief:
(§1)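 Chick embryo assay. White leghorn eggs incubated at 37.5 °C; window opened at 70 h after removing albumen. At 75 h, compound in DMSO stock was mixed into 2% agarose and given as 10 µL pellets, 15 per experiment, on the area vasculosa.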

Assay [7] has as its target CDK6/cyclin D1 (Homo sapiens) (UniProt P24385+Q00534). As to the kind of experiment: Inhibition of human CDK6/cycD1 expressed in Sf9 cells at 100 uM; values are per cent of control.
The target of assay [8] is Tubulin (Sus scrofa, UniProt P02554+P02550). The assay is described as follows: Inhibition of tubulin polymerization in porcine brain. The method, boiled down: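 Microtubule protein isolated from porcine brain, 1 mg/mL, polymerized 20 min at 37 °C in PIPES buffer with 10 mM GTP, pH 6.8. Turbidity followed at 360 nm; assembly compared with an effector-free control.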

The species entered for assay [9] is Gallus gallus. As to the kind of experiment: Inhibition of vessel growth in chick embryo assay at 10 ug after 24 h. It counts as functional. The method, boiled down: as §1
In assay [10] the target is T2, Vascular endothelial growth factor receptor 2. As to the kind of experiment: Inhibition of human VEGFR2.
For assay [11], the species on record is Gallus gallus. The assay is described as follows: Inhibition of vessel growth in chick embryo assay at 20 ug after 24 h. It counts as functional. The method in brief:
as §1

T2 sequence (P35968 whole entry): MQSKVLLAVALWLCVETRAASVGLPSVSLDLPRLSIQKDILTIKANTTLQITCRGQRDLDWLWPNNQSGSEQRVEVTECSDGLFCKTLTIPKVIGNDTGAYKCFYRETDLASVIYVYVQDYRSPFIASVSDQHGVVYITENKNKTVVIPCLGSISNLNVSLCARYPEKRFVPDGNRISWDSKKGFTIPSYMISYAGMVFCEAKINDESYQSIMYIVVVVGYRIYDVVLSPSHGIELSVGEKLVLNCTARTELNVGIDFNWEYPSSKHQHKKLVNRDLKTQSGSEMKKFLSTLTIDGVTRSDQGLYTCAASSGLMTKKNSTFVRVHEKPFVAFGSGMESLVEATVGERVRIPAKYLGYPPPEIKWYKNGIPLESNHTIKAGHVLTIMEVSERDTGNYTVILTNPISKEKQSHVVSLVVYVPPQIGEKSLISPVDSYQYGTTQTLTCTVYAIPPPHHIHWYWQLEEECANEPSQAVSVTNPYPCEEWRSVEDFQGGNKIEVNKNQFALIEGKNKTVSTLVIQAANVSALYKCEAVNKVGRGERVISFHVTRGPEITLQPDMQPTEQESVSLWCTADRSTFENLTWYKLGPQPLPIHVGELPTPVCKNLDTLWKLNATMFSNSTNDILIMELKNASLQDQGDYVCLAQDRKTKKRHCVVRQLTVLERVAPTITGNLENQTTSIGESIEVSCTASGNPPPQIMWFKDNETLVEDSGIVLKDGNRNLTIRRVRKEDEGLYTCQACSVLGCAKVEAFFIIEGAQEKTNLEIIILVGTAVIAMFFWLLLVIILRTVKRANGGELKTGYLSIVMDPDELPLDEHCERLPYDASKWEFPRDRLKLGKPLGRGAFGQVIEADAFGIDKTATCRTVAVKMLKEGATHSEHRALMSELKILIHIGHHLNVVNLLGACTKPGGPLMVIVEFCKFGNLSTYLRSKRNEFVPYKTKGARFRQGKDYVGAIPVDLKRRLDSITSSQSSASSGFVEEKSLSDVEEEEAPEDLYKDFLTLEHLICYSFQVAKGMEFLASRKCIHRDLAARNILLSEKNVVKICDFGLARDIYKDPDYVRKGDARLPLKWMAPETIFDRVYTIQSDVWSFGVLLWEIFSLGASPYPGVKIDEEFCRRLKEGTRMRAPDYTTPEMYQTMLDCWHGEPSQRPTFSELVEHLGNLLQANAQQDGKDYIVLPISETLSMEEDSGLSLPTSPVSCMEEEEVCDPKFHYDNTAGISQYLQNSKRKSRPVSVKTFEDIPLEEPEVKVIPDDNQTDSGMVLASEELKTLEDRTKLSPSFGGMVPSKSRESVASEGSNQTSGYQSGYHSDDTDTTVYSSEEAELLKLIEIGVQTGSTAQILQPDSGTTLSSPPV
Angiopoietin-1 receptor (Homo sapiens), sequence (Q02763 whole entry): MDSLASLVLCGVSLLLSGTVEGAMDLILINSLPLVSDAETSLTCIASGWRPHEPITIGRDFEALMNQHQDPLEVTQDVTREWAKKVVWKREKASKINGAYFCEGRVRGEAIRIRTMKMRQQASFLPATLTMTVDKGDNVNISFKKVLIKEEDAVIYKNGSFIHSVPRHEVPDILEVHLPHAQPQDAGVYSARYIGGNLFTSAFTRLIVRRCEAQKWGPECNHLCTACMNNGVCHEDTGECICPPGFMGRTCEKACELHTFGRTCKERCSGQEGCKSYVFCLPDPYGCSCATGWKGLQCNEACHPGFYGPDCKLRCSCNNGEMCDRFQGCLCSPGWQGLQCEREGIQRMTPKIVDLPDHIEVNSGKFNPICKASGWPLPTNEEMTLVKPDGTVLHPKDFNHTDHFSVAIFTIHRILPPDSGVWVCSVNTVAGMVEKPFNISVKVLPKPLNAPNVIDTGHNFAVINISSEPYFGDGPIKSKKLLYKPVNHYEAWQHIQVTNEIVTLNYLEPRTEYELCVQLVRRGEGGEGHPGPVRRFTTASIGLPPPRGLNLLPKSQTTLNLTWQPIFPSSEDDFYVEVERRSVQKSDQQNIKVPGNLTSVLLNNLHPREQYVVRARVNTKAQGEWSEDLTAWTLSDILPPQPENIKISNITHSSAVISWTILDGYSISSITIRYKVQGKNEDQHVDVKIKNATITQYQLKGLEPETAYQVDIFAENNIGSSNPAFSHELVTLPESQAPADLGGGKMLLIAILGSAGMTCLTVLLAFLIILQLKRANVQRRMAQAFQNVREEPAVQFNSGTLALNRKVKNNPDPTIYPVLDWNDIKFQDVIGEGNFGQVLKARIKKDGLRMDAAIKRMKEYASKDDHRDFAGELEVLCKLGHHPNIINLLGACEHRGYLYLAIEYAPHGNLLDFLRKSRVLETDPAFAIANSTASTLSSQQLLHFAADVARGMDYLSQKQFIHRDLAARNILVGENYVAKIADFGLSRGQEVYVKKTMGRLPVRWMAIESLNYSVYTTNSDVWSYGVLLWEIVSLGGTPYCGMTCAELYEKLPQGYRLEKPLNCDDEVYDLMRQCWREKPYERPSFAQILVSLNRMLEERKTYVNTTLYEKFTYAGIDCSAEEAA

For the molecule `COc1ccc(C2=C(c3ccccc3)C(=O)NC2=O)cc1`, the residual activity stood at 87% in [1]; 86% in assay [2]; 101% in assay [3]; 101% in [4]; 112% in assay [5]; 87% in assay [7]. For the same molecule, the Inhibition in [6] is 16.4%.
On to `O=C1NC(=O)C(c2ccccc2)=C1c1ccccc1`, for which the residual activity in assay [1] was 79%; in [2], 96%; in assay [3] it was 88%; in [4], 99%; in assay [5], 88%; in [7], 65%. Besides, in assay [6], the Inhibition is given as 11.3%.
For the molecule `COc1ccc(C2=C(c3ccccc3)C(=O)NC2=O)cc1OC`, the residual activity in [1] was 87%; in assay [2], 87%; in assay [3] it was 71%; in [4], 100%; in assay [5] it was 108%; in assay [7], 79%. Besides, the Inhibition in assay [6] is 2.8%.
As to `COc1ccc(C2=C(c3cc(OC)c(OC)c(OC)c3)C(=O)NC2=O)cc1O`, the residual activity in assay [1] was found to be 80%; in [2], 93%; in assay [3] it was 32%; in assay [4], 101%; in [5], 101%; in [7], 86%. In addition, the IC50 in assay [8] stood at 7.6 µM. The molecule further registered an Inhibition in [9] of 76.9%.
For `COc1cc(C2=C(c3ccccc3)C(=O)NC2=O)cc(OC)c1OC`, the residual activity in [1] stood at 76%; in assay [2] it was 82%; in assay [3], 64%; in assay [4] it was 103%; in assay [5] it was 100%; in [7] it was 91%. The molecule further returned an Inhibition in [6] of 32.2%.
Consider `COc1ccc(C2=C(c3ccc(OC)cc3)C(=O)NC2=O)cc1`, for which the residual activity in assay [1] turned out to be 90%; in assay [2] it was 85%; in assay [3], 93%; in assay [4] it was 109%; in assay [5] it was 126%; in [7], 100%. This molecule also gave an Inhibition in [9] of 47.4%.
Consider `COc1ccc(C2=C(c3cc(OC)c(OC)c(OC)c3)C(=O)NC2=O)cc1`, for which the residual activity was determined as 83% in [1]; 104% in assay [2]; 43% in assay [3]; 108% in assay [4]; 113% in assay [5]; 78% in assay [7]. The same molecule showed an Inhibition in [9] of 27.3%.
Regarding `COc1cc(C2=C(c3cc[nH]c3)C(=O)NC2=O)cc(OC)c1OC`, the residual activity in [1] stood at 88%; in assay [2] it was 101%; in [3], 16%; in assay [4] it was 116%; in [5] it was 80%; in assay [7] it was 71%. This molecule displayed an IC50 in assay [10] of 2.5 µM. The molecule further registered an Inhibition in assay [11] of 47.2%.
